# Screening data deposited in PubChem BioAssay by several laboratories.
# The list is not random: actives were taken first. Their share in the collection is about 2.1%.
# CCR6 antagonist – CCR6 receptor antagonists, primary screen, cell-based, CHO-K1, luminescence, beta-arrestin, uHTS | C-C chemokine receptor type 6 (Homo sapiens), P51684 | CHO-K1 CCR6 PathHunter beta-arrestin, CCL20-stimulated | inhibition, % at 20 µM | actives 0.49% (n = 340,000) | AID 493098, 2011;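 active = compounds whose inhibition of the agonist-driven luminescence signal at 20 µM reaches about 50%, limit read from the data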;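 note: cells stimulated with CCL20 at 14 nM final; plate controls were DMSO with CCL20 for no effect and DMSO without agonist for full effect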
# CXCR6 inh – CXCR6 receptor inhibitors, primary screen, cell-based, beta-arrestin, luminescence, CHO-K1 PathHunter, 1536-well. AID 602244, 2012. inhibition, % at 20 µM. actives 0.36% (n = 360,000); in the data active = inhibition above about 34%, passing the limit was not always enough;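 note: antagonist mode with CXCL16 agonist at 10 nM final; 0% = 10 nM CXCL16 with DMSO and 100% = unstimulated wells without agonist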
# m5-HT2A agonist – mouse Htr2a agonists via beta-arrestin recruitment, primary screen, cell-based, luminescence. CHO-K1 mHTR2A beta-arrestin complementation; percent of 30 µM serotonin response. activation, % at 7.6 µM. actives 0.66% (n = 360,000). AID 624169, 2012;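 active = activation above a run cutoff, the mean activation of all tested compounds plus 3 SD, cut at about 14% in these data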;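 note: 0% = plate median of compound wells and 100% = 30 µM serotonin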
# APJ antag – antagonists of human apelin receptor APJ, primary screen, CHO-K1 cells, beta-arrestin complementation, luminescence; inhibition, % at 20 µM; AID 2521, 2010; actives 0.32% (n = 330,000);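 active = inhibition above about 40% at 20 µM, limit read from the data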;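 note: cells challenged with 10 nM apelin-13 agonist together with compound; plate controls were apelin-13 plus DMSO wells for no effect and DMSO wells lacking apelin-13 for full effect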
# Target sequence (P35414 whole entry, looked up): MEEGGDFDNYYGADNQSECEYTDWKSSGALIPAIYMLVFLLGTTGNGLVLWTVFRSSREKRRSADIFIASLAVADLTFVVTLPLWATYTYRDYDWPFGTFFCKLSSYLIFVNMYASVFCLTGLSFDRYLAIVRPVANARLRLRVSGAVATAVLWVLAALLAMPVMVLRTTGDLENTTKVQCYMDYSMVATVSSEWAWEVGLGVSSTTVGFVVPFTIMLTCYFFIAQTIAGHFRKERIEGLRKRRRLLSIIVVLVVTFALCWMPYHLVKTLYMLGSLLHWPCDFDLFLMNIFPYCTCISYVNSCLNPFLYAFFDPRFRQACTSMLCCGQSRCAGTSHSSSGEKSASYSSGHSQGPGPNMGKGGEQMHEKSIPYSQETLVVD
# EBI2 antag – EBI2 receptor antagonists, beta-arrestin recruitment, primary screen, cell-based, luminescence, 7a,25-OHC stimulation, uHTS; G-protein coupled receptor 183 (Homo sapiens), P32249; 7a,25-OHC stimulated; inhibition, % at 5 µM; actives 0.81% (n = 360,000); AID 651636, 2012; in the data active = inhibition above about 38%;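 note: enzyme fragment complementation signal reports receptor beta-arrestin coupling in cells; 0% = agonist plus DMSO wells and 100% = wells without agonist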
# Target sequence (P32249 whole entry, looked up, the tested form may be a part): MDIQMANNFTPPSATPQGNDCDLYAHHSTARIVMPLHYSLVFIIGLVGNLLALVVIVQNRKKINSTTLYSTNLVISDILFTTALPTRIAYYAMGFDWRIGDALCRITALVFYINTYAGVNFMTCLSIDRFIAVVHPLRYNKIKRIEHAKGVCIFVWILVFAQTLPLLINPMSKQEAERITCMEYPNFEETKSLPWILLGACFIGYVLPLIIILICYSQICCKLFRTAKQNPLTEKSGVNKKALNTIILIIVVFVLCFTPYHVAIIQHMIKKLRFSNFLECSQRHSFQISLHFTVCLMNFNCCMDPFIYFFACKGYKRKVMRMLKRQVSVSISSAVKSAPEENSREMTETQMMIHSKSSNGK
# APJ ag – agonists of human apelin receptor APJ, primary screen, CHO-K1 cells, PathHunter beta-arrestin, luminescence. 0% DMSO wells, 100% apelin. activation, % at 20 µM. actives 0.11% (n = 330,000);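 active = activation more than six SD over the plate average, tested at 20 µM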;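 note: 0% = DMSO alone and 100% = apelin-13 at 10 nM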
#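 Test system – PathHunter CHO-K1 APJ (AGTRL-1) beta-arrestin reporter cells · Input – 1000 cells/well · Compound – single test compound dose, 20 µM final, 1% DMSO · Times – compound stimulation 90 min at 25 °C, detection 60 min · Technique – beta-gal luminescence · Read-out basis – APJ–arrestin association signal · Control set – negative DMSO alone, positive Apelin-13 at 10 nM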
# EBI2 conf – EBI2 antagonist hit retest, beta-arrestin, confirmation, cell-based, single concentration, luminescence, 7a,25-OHC stimulation; shares compounds with EBI2 antag; inhibition, % at 5 µM; 7a,25-OHC antagonism; AID 651997, 2013; actives 29% (n = 2,400);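 active = inhibition of at least 50%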
# EBI2 agonist – EBI2 agonist activity of antagonist hits, confirmation, counter-screen for EBI2 antagonist project, cell-based, single concentration, agonist mode, luminescence | EBI2-expressing cells, 60 min; 0% vehicle, 100% 7α,25-dihydroxycholesterol control | activation, % at 5 µM | 2,400 tested, under 10 active | shares compounds with EBI2 antag;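 active = activation of at least 50%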
# bGal counter – E. coli beta-galactosidase enzyme inhibition, confirmation, counter-screen for EBI2 antagonist project, biochemical, luminescence, single concentration. actives 1% (n = 2,400). AID 652176, 2013. shares compounds with EBI2 antag. purified beta-galactosidase, luminescent Galacton Star, 15 min. inhibition, % at 5 µM;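 active = replicate-average signal at least 3 plate SD below neutral wells, shown as high inhibition, flagging enzyme-inhibiting false positives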;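 note: 0% = DMSO wells with enzyme and 100% = wells lacking enzyme; higher means stronger loss of beta-gal luminescence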
# * hit, by the source's call; . = not tested or not shown.
SMILES,CCR6 antagonist,CXCR6 inh,m5-HT2A agonist,APJ antag,EBI2 antag,APJ ag,EBI2 conf,EBI2 agonist,bGal counter
Cc1ccc(C(=O)COC(=O)c2cnccn2)cc1C,.,.,.,1.2,.,-0.8,.,.,.
CCN(CC)C(=S)SCC(=O)c1ccccc1,15.3,-3.3,-4.7,-7.2,-3.8,-5.0,.,.,.
Cc1ccc(C)c(OCCC(=O)N2CCN(S(=O)(=O)c3cc(F)ccc3F)CC2)c1,0.4,4.0,-5.5,4.1,46.0*,-3.5,32.2,4.1,4.9
COc1ccc(C(=O)O)cc1S(=O)(=O)Nc1ccc(N2CCCCC2)cc1,-4.7,-3.1,0.0,-6.4,-1.0,-3.8,.,.,.
COc1ccc(Nc2nc(N)nc(CN3CCc4ccccc4C3)n2)cc1,9.3,-12.1,-6.1,10.3,-0.9,-2.5,.,.,.
CC(Oc1ccc2oc3ccccc3c2c1)C(=O)NC12CC3CC(CC(C3)C1)C2 (stereo unspecified),13.0,-0.6,-0.2,3.5,53.7*,-3.9,13.0,-1.5,-16.0
Brc1ccc(OCc2nnc(SCC3CCCCC3)o2)cc1,6.1,2.8,-0.2,-16.2,69.0*,2.8,26.8,0.7,-5.8
COc1ccccc1N1CCN(C(=O)c2cc(=O)c3c(C)cc(C)cc3o2)CC1,14.1,5.8,-7.5,-0.3,13.8,0.5,.,.,.
N/C(=N\OC(=O)c1cccnc1)c1ccc(Cl)cc1Cl,-9.4,-6.4,-3.0,-60.9,-0.7,4.1,.,.,.
COc1ccc([C@H]2CN(c3ccc(OC)cc3)C(=O)[C@@H]2CC(=O)Nc2ccccc2)cc1,.,14.1,-0.2,.,46.4*,.,52.5*,-0.7,-14.2
Cc1ccc(C(=O)Nc2ccccc2C(=O)NCc2ccco2)cc1S(=O)(=O)N1CCCCC1,25.9,11.9,-3.6,-0.7,44.3*,-3.8,28.1,0.4,7.6
O=C(c1ccc(Cl)cc1)C1CCN(C(=O)c2ccccc2)CC1,3.2,-3.2,3.5,-9.9,21.5,0.1,.,.,.
N#Cc1cc(-c2ccccc2)nc(NN)n1,35.1,17.5,-5.6,15.1,9.4,-6.8,.,.,.
CCc1ccc2oc(C(=O)N3CCN(c4ccccc4OC)CC3)cc(=O)c2c1,14.8,-4.6,-4.7,4.0,91.0*,-4.6,84.0*,-1.2,-14.4
OCc1cccc(-c2cnc3c(Nc4cccc(OC(F)(F)C(F)F)c4)nccn23)c1,.,-19.5,-0.9,.,51.3*,.,50.9*,-1.4,-16.0
COc1ccc(Cn2c3ccc(OC)cc3c3nc4ccccc4nc32)cc1,2.1,-4.3,1.1,9.1,52.9*,-4.2,21.5,-0.6,-14.0
CC(C)Sc1nc2sc(-c3ccccc3)cc2c(=O)n1N,21.2,-0.2,2.3,7.2,50.8*,-3.9,9.0,-0.5,-11.9
CCOC(=O)/C(C#N)=C\c1cccnc1,-4.5,-3.0,-0.1,-7.0,-3.9,-3.0,.,.,.
OC1(c2ccc(Cl)c(Cl)c2)C[n+]2ccccc2N1Cc1ccccc1 (stereo unspecified),11.4,0.8,-8.0,9.0,-8.4,-0.9,.,.,.
O=C(COc1ccccc1CNC[C@H]1O[C@@H](n2ccc(=O)[nH]c2=O)[C@H](O)[C@@H]1O)N1CCCCC1,.,0.8,7.1,.,0.7,.,.,.,.
COc1ccc(N2CCN(C(=O)c3cc4ccccc4o3)CC2)cc1,6.4,-6.2,2.1,-2.4,29.5,0.5,.,.,.
O=C(c1cc2ccccc2o1)N1CCN(S(=O)(=O)c2c(F)cccc2F)CC1,10.8,2.0,5.6,3.7,63.3*,-3.2,42.5,-0.1,4.6
O=C(OCN1C(=O)c2ccccc2C1=O)c1cccnc1SC(F)F,12.6,-6.5,3.1,7.9,-3.5,-2.9,.,.,.
COc1ccc(Cc2nnc(Nc3ccccc3)s2)cc1Br,3.7,-11.6,-4.9,3.1,35.4*,-0.8,19.4,-0.1,9.0
Cc1noc(C)c1C(=O)N1CCN(C(=O)c2sc3cc(Cl)ccc3c2Cl)CC1,8.4,-0.1,0.5,0.3,42.4*,-4.0,14.5,-1.3,-8.3
SMILES,CCR6 antagonist,CXCR6 inh,m5-HT2A agonist,APJ antag,EBI2 antag,APJ ag,EBI2 conf,EBI2 agonist,bGal counter
Clc1cccc(Nc2nc(-c3ccncc3)cs2)c1,-12.4,-13.4,13.5,-4.2,52.2*,2.1,47.8,-0.5,-8.0
CCC(=O)N(CCc1ccc(OC)c(OC)c1)Cc1cc2ccc(C)cc2n2nnnc12,2.4,-4.9,1.1,7.9,-8.5,-1.5,.,.,.
CCOc1ccc(/C=N/OCC(=O)NC(c2ccccc2)c2ccccc2)cc1,-14.9,4.5,0.5,-1.2,79.5*,-2.8,59.9*,0.9,7.2
CC1Nc2ncnc(N3CCOCC3)c2N(Cc2ccccc2)C1=O (stereo unspecified),0.0,8.2,-0.7,-32.2,-1.1,-2.9,.,.,.
COc1cc(-c2nnc(COc3ccc4cc(Br)ccc4c3)o2)cc(OC)c1OC,7.9,2.8,0.9,15.3,55.5*,-0.9,14.2,1.0,0.9
CCOc1ccc(N2CC(C(=O)Nc3ccc(S(=O)(=O)NCC4CCCO4)cc3)CC2=O)cc1 (stereo unspecified),-0.7,-13.1,-3.9,4.5,51.2*,-0.3,27.3,0.9,7.2
O=C(Nc1ccc2ncccc2c1)c1ccccc1,3.0,9.7,5.0,9.0,-7.0,0.6,.,.,.
COc1ccc(CNc2ccccc2)cc1Br,21.0,1.8,-2.7,15.6,-4.6,-4.2,.,.,.
O=C(COC(=O)c1nc(Cl)ccc1Cl)NCc1cccs1,6.8,0.2,-3.4,4.0,-15.9,14.8,.,.,.
